Results from ChEMBL document CHEMBL1143122, “Novel analogs of D-e-MAPP and B13. Part 1: synthesis and evaluation as potential anticancer agents” (Bioorg Med Chem, 2008).

Assays:
[1] = test system: BT-549; assay: Antiproliferative activity against human BT549 cells after 48 hrs; format: functional; details: BT-549, 48 h
Summary of the method: (§1)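 NCI 60-cell screen. Cells were grown in RPMI 1640 with 5% FBS and 2 mM L-glutamine, then plated at 5,000–40,000 cells/well according to doubling time and preincubated for 24 h at 37 °C in 5% CO2. Compounds were dissolved in DMSO at 400× the top final concentration and tested at five 10-fold dilutions from 10−4 to 10−8 M for 48 h. Growth was read spectrophotometrically; GI50 is 50% net protein reduction.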

[2] = test system: SK-MEL-28; assay: Antiproliferative activity against human SKMEL28 cells after 48 hrs; format: functional; details: SK-MEL-28, 48 h; summary of the method: as §1
[3] = test system: OVCAR-3; assay: Antiproliferative activity against human OVCAR-3 cells after 48 hrs; format: functional; details: OVCAR-3, 48 h; summary of the method: as §1
[4] = test system: SF-539; assay: Antiproliferative activity against human SF539 cells after 48 hrs; format: functional; details: SF-539, 48 h; summary of the method: as §1
[5] = test system: MDA-MB-435; assay: Antiproliferative activity against human MDA-MB-435 cells after 48 hrs; format: functional; details: Homo sapiens, MDA-MB-435, 48 h; summary of the method: as §1
[6] = test system: UACC-257; assay: Antiproliferative activity against human UACC257 cells after 48 hrs; format: functional; details: UACC-257, 48 h
Summary of the method: (§2)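 NCI 60-cell-line screen. Lines grown in RPMI 1640 with 5% fetal bovine serum and 2 mM L-glutamine, plated at 5,000–40,000 cells/well according to doubling time, left 24 h at 37 °C in 5% CO2. Drug stocks in DMSO at 400-fold the top final concentration. Five 10-fold dilutions, 10−4 to 10−8 M, incubated 48 h. Growth read spectrophotometrically as net protein; GI50 taken as 50% reduction.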

[7] = test system: HT-29; assay: Antiproliferative activity against human HT29 cells after 48 hrs; format: functional; details: HT-29, 48 h; summary of the method: as §1
[8] = test system: HCT-15; assay: Antiproliferative activity against human HCT15 cells after 48 hrs; format: functional; details: Homo sapiens, HCT-15, 48 h; summary of the method: as §1
[9] = test system: OVCAR-5; assay: Antiproliferative activity against human OVCAR5 cells after 48 hrs; format: functional; details: OVCAR-5, 48 h; summary of the method: as §1
[10] = test system: RXF 393; assay: Antiproliferative activity against human RXF393 cells after 48 hrs; format: functional; details: RXF 393, 48 h; summary of the method: as §1
[11] = test system: RPMI-8226; assay: Antiproliferative activity against human RPMI8226 cells after 48 hrs; format: functional; details: RPMI-8226, 48 h; summary of the method: as §1
[12] = test system: SNB-19; assay: Antiproliferative activity against human SNB19 cells after 48 hrs; format: functional; details: SNB-19, 48 h; summary of the method: as §1
[13] = test system: T47D; assay: Antiproliferative activity against human T47D cells after 48 hrs; format: functional; summary of the method: as §2
[14] = test system: SF-268; assay: Antiproliferative activity against human SF268 cells after 48 hrs; format: functional; details: SF-268, 48 h; summary of the method: as §1
[15] = test system: A549; assay: Antiproliferative activity against human A549 cells after 48 hrs; format: functional; details: A549, 48 h; summary of the method: as §1
[16] = test system: NCI-H322M; assay: Antiproliferative activity against human NCI-H322M cells after 48 hrs; format: functional; summary of the method: as §1
[17] = test system: MDA-MB-231; assay: Antiproliferative activity against human MDA-MB-231 cells after 48 hrs; format: functional; details: MDA-MB-231, 48 h; summary of the method: as §1
[18] = test system: PC-3; assay: Antiproliferative activity against human PC3 cells after 48 hrs; format: functional; details: PC-3, 48 h; summary of the method: as §1
[19] = test system: DU-145; assay: Antiproliferative activity against human DU145 cells after 48 hrs; format: functional; details: DU-145, 48 h; summary of the method: as §1
[20] = test system: UO-31; assay: Antiproliferative activity against human UO31 cells after 48 hrs; format: functional; details: UO-31, 48 h; summary of the method: as §2
[21] = test system: SK-OV-3; assay: Antiproliferative activity against human SKOV3 cells after 48 hrs; format: functional; details: SK-OV-3, 48 h; summary of the method: as §1
[22] = test system: Hs-578T; assay: Antiproliferative activity against human HS578T cells after 48 hrs; format: functional; summary of the method: as §1
[23] = test system: MOLT-4; assay: Antiproliferative activity against human MOLT4 cells after 48 hrs; format: functional; details: MOLT-4, 48 h; summary of the method: as §1
[24] = test system: NCI-H23; assay: Antiproliferative activity against human NCI-H23 cells after 48 hrs; format: functional; details: NCI-H23, 48 h; summary of the method: as §1
[25] = test system: MCF7; assay: Antiproliferative activity against human MCF7 cells after 48 hrs; format: functional, cell-based; details: MCF7, 48 h
[26] = test system: CAKI-1; assay: Antiproliferative activity against human CAKI1 cells after 48 hrs; format: functional; details: CAKI-1, 48 h; summary of the method: as §1
[27] = test system: M14; assay: Antiproliferative activity against human M14 cells after 48 hrs; format: functional; details: M14, 48 h; summary of the method: as §1
[28] = test system: NCI-H226; assay: Antiproliferative activity against human NCI-H226 cells after 48 hrs; format: functional; details: NCI-H226, 48 h; summary of the method: as §1
[29] = test system: COLO 205; assay: Antiproliferative activity against human COLO205 cells after 48 hrs; format: functional; details: COLO 205, 48 h; summary of the method: as §1
[30] = test system: U-251; assay: Antiproliferative activity against human U251 cells after 48 hrs; format: functional; details: U-251, 48 h; summary of the method: as §2
[31] = test system: OVCAR-4; assay: Antiproliferative activity against human OVCAR4 cells after 48 hrs; format: functional; details: OVCAR-4, 48 h; summary of the method: as §1
[32] = Antiproliferative activity against human NCI-ADR-RES cells after 48 hrs; format: functional; summary of the method: as §1
[33] = read-out: Log LC50 (the source's name) (converted)

**Q.** What does the source list for CCCCCCCCCCCCCCN[C@H](CO)[C@H](O)c1ccccc1?
**A.** GI50 [1]: 1.29 µM; LC50 [1]: 5.5 µM; TGI ([1]; read-out: Log TGI (converted)): 2.63 µM; GI50 [2]: 1.82 µM; LC50 [2]: 5.62 µM; TGI ([2]; read-out: Log TGI (converted)): 3.24 µM; GI50 [3]: 1.91 µM; TGI ([3]; read-out: Log TGI (converted)): 4.07 µM; GI50 [4]: 1.55 µM; LC50 [4]: 6.03 µM; TGI ([4]; read-out: Log TGI (converted)): 3.09 µM; GI50 [5]: 1.78 µM; LC50 [5]: 5.62 µM; TGI ([5]; read-out: Log TGI (converted)): 3.16 µM; GI50 [6]: 1.7 µM; CC50 [6, 33]: 7.24 µM; TGI ([6]; read-out: Log TGI (converted)): 3.47 µM; GI50 [7]: 1.7 µM; LC50 [7]: 5.62 µM; TGI ([7]; read-out: Log TGI (converted)): 3.09 µM; GI50 [8]: 1.91 µM; LC50 [8]: 6.03 µM; TGI ([8]; read-out: Log TGI (converted)): 3.39 µM; GI50 [9]: 2.09 µM; CC50 [9, 33]: 7.08 µM; TGI ([9]; read-out: Log TGI (converted)): 3.8 µM; GI50 [10]: 1.15 µM; CC50 [10, 33]: 5.13 µM; TGI ([10]; read-out: Log TGI (converted)): 2.45 µM; GI50 [11]: 1.66 µM; CC50 [11, 33]: 7.76 µM; TGI ([11]; read-out: Log TGI (converted)): 3.63 µM; GI50 [12]: 1.78 µM; TGI ([12]; read-out: Log TGI (converted)): 3.24 µM; GI50 [13]: 1.91 µM; TGI ([13]; read-out: Log TGI (converted)): 3.63 µM; GI50 [14]: 1.66 µM; TGI ([14]; read-out: Log TGI (converted)): 3.24 µM; GI50 [15]: 1.7 µM; CC50 [15, 33]: 6.03 µM; TGI ([15]; read-out: Log TGI (converted)): 3.24 µM; GI50 [16]: 2.14 µM; CC50 [16, 33]: 7.24 µM; TGI ([16]; read-out: Log TGI (converted)): 3.89 µM; GI50 [17]: 1.74 µM; LC50 (50% lethal concentration) [17]: 6.61 µM; TGI ([17]; read-out: Log TGI (converted)): 3.39 µM; GI50 [18]: 1.58 µM; LC50 [18]: 5.5 µM; TGI ([18]; read-out: Log TGI (converted)): 2.95 µM; GI50 [19]: 1.66 µM; CC50 [19, 33]: 6.17 µM; TGI ([19]; read-out: Log TGI (converted)): 3.16 µM; GI50 [20]: 3.8 µM; LC50 [20]: 79.4 µM; TGI ([20]; read-out: Log TGI (converted)): 17.8 µM; GI50 [21]: 6.76 µM; CC50 [21, 33]: 79.4 µM; TGI ([21]; read-out: Log TGI (converted)): 24.5 µM; GI50 [22]: 2.82 µM; LC50 [22]: > 100 µM; TGI ([22]; read-out: Log TGI (converted)): 6.46 µM; GI50 [23]: 2.09 µM; GI50 [24]: 3.55 µM; CC50 [24, 33]: 64.6 µM; TGI ([24]; read-out: Log TGI (converted)): 9.77 µM; GI50 [25]: 1.82 µM; TGI ([25]; read-out: Log TGI (converted)): 3.31 µM; GI50 [26]: 1.66 µM; CC50 [26, 33]: 7.76 µM; TGI ([26]; read-out: Log TGI (converted)): 3.55 µM; GI50 [27]: 1.86 µM; LC50 [27]: 5.89 µM; TGI ([27]; read-out: Log TGI (converted)): 3.31 µM; GI50 [28]: 3.24 µM; CC50 [28, 33]: > 100 µM; TGI ([28]; read-out: Log TGI (converted)): 11.7 µM; GI50 [29]: 1.86 µM; CC50 [29, 33]: 6.17 µM; TGI ([29]; read-out: Log TGI (converted)): 3.39 µM; GI50 [30]: 1.78 µM; CC50 [30, 33]: 5.62 µM; TGI ([30]; read-out: Log TGI (converted)): 3.16 µM; GI50 [31]: 1.91 µM; TGI ([31]; read-out: Log TGI (converted)): 3.8 µM; GI50 [32]: 2.09 µM; LC50 [32]: 6.92 µM; TGI ([32]; read-out: Log TGI (converted)): 3.8 µM
